Reference: ChEMBL document CHEMBL4414601 (J Med Chem, 2019)

Columns and labels:
[1] = target: Calcium-dependent protein kinase 1 (Plasmodium falciparum, UniProt P62344); test: Binding affinity to CDPK1 in Plasmodium falciparum 3D7 blood stage extract incubated for 1 hr by kinobeads based pull down assay; conditions: read-out: Kd(app)
How it was run: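 Chemoproteomic competition used kinobeads or Sepharose beads derivatized with ligand at 1 mM. Free compound was tested at six concentrations between 0.08 and 20 μM, in two independent experiments. Proteins were SP3-digested, TMT 10-plex labelled and measured by LC-MS/MS. IC50s came from competition curves, and apparent Kd was corrected for protein depletion by the beads.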

[2] = target: Beta-2 adrenergic receptor (Homo sapiens, UniProt P07550); test: Antagonist activity at human beta2 adrenoceptor
Chain of Beta-2 adrenergic receptor (P07550 whole entry): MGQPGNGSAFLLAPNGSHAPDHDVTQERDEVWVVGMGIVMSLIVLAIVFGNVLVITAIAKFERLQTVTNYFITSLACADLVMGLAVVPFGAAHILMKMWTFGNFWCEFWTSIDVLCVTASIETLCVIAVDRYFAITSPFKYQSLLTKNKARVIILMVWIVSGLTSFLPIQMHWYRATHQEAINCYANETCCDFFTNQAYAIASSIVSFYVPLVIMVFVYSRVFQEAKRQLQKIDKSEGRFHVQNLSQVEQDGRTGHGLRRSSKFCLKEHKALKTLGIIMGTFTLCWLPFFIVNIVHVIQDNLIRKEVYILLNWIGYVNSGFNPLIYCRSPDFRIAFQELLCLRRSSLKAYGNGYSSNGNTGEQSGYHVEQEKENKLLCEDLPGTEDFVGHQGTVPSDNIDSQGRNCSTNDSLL

[3] = Clearance in mouse liver microsomes at 0.5 uM measured up to 45 mins in presence of NADPH by HPLC-MS/MS analysis; assay type: ADME, Microsome
[4] = target: Voltage-gated potassium channel, IKs; KCNQ1(Kv7.1)/KCNE1(MinK) (Homo sapiens, UniProt P15382+P51787); test: Inhibition of human KCNQ1/KCNE1
Chain of Voltage-gated potassium channel, IKs; KCNQ1(Kv7.1)/KCNE1(MinK) (P51787 whole entry): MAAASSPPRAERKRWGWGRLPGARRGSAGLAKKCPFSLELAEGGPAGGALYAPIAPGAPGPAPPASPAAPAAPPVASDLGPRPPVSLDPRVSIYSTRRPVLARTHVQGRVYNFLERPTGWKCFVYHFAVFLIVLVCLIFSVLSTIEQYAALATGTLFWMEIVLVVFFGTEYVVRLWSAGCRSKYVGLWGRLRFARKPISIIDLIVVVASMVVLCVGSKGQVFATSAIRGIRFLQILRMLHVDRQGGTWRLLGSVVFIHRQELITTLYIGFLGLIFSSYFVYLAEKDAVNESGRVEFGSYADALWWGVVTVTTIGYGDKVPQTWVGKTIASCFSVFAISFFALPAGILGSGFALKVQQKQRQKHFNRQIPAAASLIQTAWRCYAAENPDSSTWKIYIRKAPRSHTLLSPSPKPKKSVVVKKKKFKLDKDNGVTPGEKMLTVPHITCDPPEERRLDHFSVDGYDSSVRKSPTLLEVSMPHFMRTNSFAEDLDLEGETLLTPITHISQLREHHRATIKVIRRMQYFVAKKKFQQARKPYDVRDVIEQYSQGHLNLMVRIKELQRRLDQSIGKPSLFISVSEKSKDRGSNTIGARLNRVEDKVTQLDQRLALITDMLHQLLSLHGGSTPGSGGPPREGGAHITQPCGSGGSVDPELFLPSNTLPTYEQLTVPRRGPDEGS

[5] = Binding affinity to zinc finger (CCCH type) protein in Plasmodium falciparum 3D7 blood stage extract incubated for 1 hr by kinobeads based pull down assay; conditions: read-out: Kd(app)
Plasmodium falciparum [6] = test: (§1) Antiplasmodial activity against Plasmodium falciparum 3D7A asexual erythrocytic stage assessed as reduction in [3H]hypoxanthine incorporation preincubated for 48 hrs followed by [3H]hypoxanthine addition and measured after 24 hrs by microbeta scintillation counting method; assay type: functional, organism-based
Plasmodium falciparum [7] = test: as §1, with “3D7A harboring with PKG T618Q mutant” for “3D7A”, “72” for “48”; assay type: functional, organism-based
[8] = target: T1, Amine oxidase [flavin-containing] A (Homo sapiens, UniProt P21397); test: Inhibition of human MAO-A
T1 sequence (P21397 whole entry): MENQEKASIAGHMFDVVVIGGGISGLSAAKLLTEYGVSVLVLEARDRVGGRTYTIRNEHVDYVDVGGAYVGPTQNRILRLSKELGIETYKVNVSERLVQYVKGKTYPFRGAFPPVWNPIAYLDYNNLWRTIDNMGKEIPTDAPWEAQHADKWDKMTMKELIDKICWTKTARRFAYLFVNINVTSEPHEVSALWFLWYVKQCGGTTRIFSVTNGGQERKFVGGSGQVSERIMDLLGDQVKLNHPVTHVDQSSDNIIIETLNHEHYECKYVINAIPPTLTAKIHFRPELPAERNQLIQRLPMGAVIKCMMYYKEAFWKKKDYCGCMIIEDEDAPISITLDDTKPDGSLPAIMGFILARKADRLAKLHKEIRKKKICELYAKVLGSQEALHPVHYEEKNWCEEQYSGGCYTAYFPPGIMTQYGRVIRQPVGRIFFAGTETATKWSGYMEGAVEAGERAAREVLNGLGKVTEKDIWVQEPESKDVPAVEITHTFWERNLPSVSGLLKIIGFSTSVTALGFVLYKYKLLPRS

Casein kinase I = target: T2, Casein kinase I (Plasmodium falciparum (isolate 3D7), UniProt Q8IHZ9); test: Binding affinity to CK1 in Plasmodium falciparum 3D7 blood stage extract incubated for 1 hr by kinobeads based pull down assay; conditions: read-out: Kd(app)
T2 sequence (Q8IHZ9 whole entry): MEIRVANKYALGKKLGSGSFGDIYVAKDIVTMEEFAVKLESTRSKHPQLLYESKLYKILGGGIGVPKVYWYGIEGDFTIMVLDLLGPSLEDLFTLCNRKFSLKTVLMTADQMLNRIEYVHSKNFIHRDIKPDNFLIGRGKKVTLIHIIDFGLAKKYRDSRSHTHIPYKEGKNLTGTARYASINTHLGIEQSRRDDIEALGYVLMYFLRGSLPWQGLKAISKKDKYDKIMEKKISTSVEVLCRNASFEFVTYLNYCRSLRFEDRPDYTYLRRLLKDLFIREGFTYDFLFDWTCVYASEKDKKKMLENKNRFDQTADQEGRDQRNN
How it was run: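 Chemoproteomic competition binding: Sepharose beads derivatized at 1 mM with the immobilized ligand (kinobeads prepared likewise). Free compound competed at six concentrations, 0.08–20 μM. Proteins were SP3-digested, TMT 10-plex labelled and quantified by LC-MS/MS on an Orbitrap. IC50 from the competition curve; apparent Kd corrected for protein depletion by the beads. Two independent experiments.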

[9] = Binding affinity to GSK3 in Plasmodium falciparum 3D7 blood stage extract incubated for 1 hr by kinobeads based pull down assay; conditions: read-out: Kd(app)
How it was run: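 The free compound competed over six concentrations from 0.08 to 20 μM. Proteins were digested by a modified SP3 protocol, labelled with TMT 10-plex and quantified by LC-MS/MS. Apparent Kd was derived from IC50 corrected for bead depletion. Two independent experiments were run.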

[10] = Clearance in human liver microsomes at 0.5 uM measured up to 45 mins in presence of NADPH by HPLC-MS/MS analysis; assay type: ADME, Microsome
Plasmodium falciparum [11] = test: as §1, with “3D7A harboring with PKG T618Q mutant” for “3D7A”; assay type: functional, organism-based
Plasmodium falciparum [12] = test: Antiplasmodial activity against […] of Plasmodium falciparum NF54 assessed as reduction in female gametocytes activation preincubated for 48 hrs followed by gametocytes activation and measured after 24 hrs by fluorescence based automated inverted microscopic analysis; assay type: functional, organism-based
How it was run: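 NF54 gametocytes were activated by lowered temperature plus ookinete medium with xanthurenic acid and anti-Pfs25-Cy3 antibody (1/2000 final dilution). Cultures were then kept at 26 °C for 24 h in the dark. Activated females were counted by Cy3 anti-Pfs25 fluorescence, with events gated on size, roundness and fluorescence intensity.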

Plasmodium falciparum [13] = test: Antiplasmodial activity against […] of Plasmodium falciparum NF54 assessed as reduction in male gametocytes activation preincubated for 48 hrs followed by gametocytes activation and measured after 24 hrs by fluorescence based automated inverted microscopic analysis; assay type: functional, organism-based
How it was run: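 Gametocyte activation was triggered by reduced temperature and ookinete medium containing xanthurenic acid. Male exflagellation centres were detected from a 10-frame video, scoring pixel changes caused by flagellar movement shifting surrounding cells.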

Plasmodium falciparum [14] = test: Antiplasmodial activity against Plasmodium falciparum 3D7A erythrocytic stage assessed as reduction in [3H]hypoxanthine incorporation preincubated for 24 hrs followed by [3H]hypoxanthine addition and measured after 24 hrs by microbeta scintillation counting method; assay type: functional, organism-based
How it was run: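 Nine threefold serial dilutions from 5 μM top concentration. Incubated 24 h at 37 °C under 5% CO2/5% O2/90% N2, then 0.2 μCi [3H]-hypoxanthine per well for another 24 h. Cells harvested on glass fibre filters and counted. Data normalized to compound-free parasitized RBCs; IC50 fitted.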

[15] = Binding affinity to zinc finger (CCCH type) protein in Plasmodium falciparum 3D7 blood stage extract incubated for 1 hr in presence of ATP-competitive kinase inhibitor by kinobeads based pull down assay; conditions: read-out: Kd(app)
[16] = Clearance in rat liver microsomes at 0.5 uM measured up to 45 mins in presence of NADPH by HPLC-MS/MS analysis; assay type: ADME, Microsome

Chain of Calcium-dependent protein kinase 1 (P62344 whole entry): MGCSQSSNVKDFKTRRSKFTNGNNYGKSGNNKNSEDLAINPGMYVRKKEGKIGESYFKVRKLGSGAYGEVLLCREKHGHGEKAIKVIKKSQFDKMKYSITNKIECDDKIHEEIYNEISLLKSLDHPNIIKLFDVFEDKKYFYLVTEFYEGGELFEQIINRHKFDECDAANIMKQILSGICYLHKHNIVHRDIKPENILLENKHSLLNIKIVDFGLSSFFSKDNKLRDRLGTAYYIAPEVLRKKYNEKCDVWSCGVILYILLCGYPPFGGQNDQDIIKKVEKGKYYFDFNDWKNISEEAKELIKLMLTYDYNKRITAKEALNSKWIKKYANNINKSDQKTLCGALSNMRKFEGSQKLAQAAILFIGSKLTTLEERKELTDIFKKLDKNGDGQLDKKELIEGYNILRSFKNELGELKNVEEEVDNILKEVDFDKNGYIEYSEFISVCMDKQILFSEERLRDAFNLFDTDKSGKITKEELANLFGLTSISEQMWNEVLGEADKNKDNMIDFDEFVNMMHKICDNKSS

Cc1cc(Nc2nccc(-c3sc(C4CCNCC4)nc3-c3ccc(F)cc3)n2)ccn1
Kd [1]: 50 nM | IC50 [2]: > 100000 nM | CLH [3]: 1.62 mL/min/g | IC50 [4]: > 25000 nM | Kd [5]: 3900 nM | EC50 (Plasmodium falciparum [6]): 130 nM | EC50 (Plasmodium falciparum [7]): 120 nM | IC50 [8]: > 100000 nM | Kd (Casein kinase I): 150 nM | Kd [9]: 90 nM | CLH [10]: 0.96 mL/min/g | EC50 (Plasmodium falciparum [11]): 150 nM | EC50 (Plasmodium falciparum [12]): 400 nM | EC50 (Plasmodium falciparum [13]): 300 nM | EC50 (Plasmodium falciparum [14]): 160 nM | Kd [15]: 3900 nM | CLH [16]: 0.87 mL/min/g
